Reference: ChEMBL document CHEMBL1142519, “Synthesis and antiprotozoal activity of cationic 2-phenylbenzofurans” (J Med Chem, 2008)

What was measured:
L6 = assay: Cytotoxicity against rat L6 cells; format: cell-based
Method in brief: (§1)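 IC50 values in µM, each the average of duplicate determinations. Parasites were T. b. rhodesiense STIB900 and axenic amastigotes of L. donovani MHOM/SD/62/1S-CL2D. Cytotoxicity was run on rat L6 myoblast cells.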

[1] = test system: Trypanosoma brucei rhodesiense; assay: Antitrypanosomal activity against Trypanosoma brucei rhodesiense STIB 900 bloodstream trypomastigotes; format: functional, organism-based; method in brief: as §1
[2] = Selectivity index, ratio of IC50 for rat L6 cells to IC50 for Trypanosoma brucei rhodesiense STIB 900; format: toxicity, cell-based; settings: read-out: Ratio IC50
Method in brief: (§2)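 Ratio of the L6 rat myoblast cytotoxicity IC50 to the IC50 against the parasite named in the line. Each IC50 is the average of duplicate determinations.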

Plasmodium falciparum = assay: Antiplasmodial activity against chloroquine-resistant Plasmodium falciparum K1; format: functional, organism-based
Method in brief: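 In vitro IC50 against chloroquine-resistant P. falciparum K1, reported as the average of duplicate determinations.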

[3] = Selectivity index, ratio of IC50 for rat L6 cells to IC50 for chloroquine-resistant Plasmodium falciparum K1; format: toxicity, cell-based; settings: read-out: Ratio IC50; method in brief: as §2
Leishmania donovani = assay: Antileishmanial activity against Leishmania donovani MHOM/SD/62/1S-CL2D axenic amastigotes; format: functional, organism-based; method in brief: as §1
[4] = Selectivity index, ratio of IC50 for rat L6 cells to IC50 for Leishmania donovani MHOM/SD/62/1S-CL2D; format: toxicity, cell-based; settings: read-out: Ratio IC50; method in brief: as §2

| SMILES | IC50 (L6) [µM] | IC50 [1] [µM] | selectivity ratio [2] | IC50 (Plasmodium falciparum) [µM] | selectivity ratio [3] | IC50 (Leishmania donovani) [µM] | selectivity ratio [4] |
| --- | --- | --- | --- | --- | --- | --- | --- |
| COc1cc(C(=N)NC(C)C)cc2cc(-c3ccc(C(=N)NC(C)C)cc3)oc12 | > 190 | 0.09 | > 2110 | 0.048 | > 3960 | 15 | > 12 |
| Oc1ccc(C2=NCCN2)cc1-c1cc2cc(C3=NCCN3)ccc2o1 | > 199 | 0.227 | > 877 | 0.023 | > 8650 | 57 | 4 |
| c1cc(C2=NCCN2)cc(-c2cc3ccc(C4=NCCN4)cc3o2)c1 | 12.8 | 0.333 | 38 | 0.205 | 62 | > 100 | 0.1 |
| CC(C)NC(=N)c1cccc(-c2cc3cc(C(=N)NC(C)C)ccc3o2)c1 | > 199 | 0.473 | > 421 | 0.331 | > 601 | 13 | > 15 |
| N=C(N)c1cccc(-c2cc3cc(C(=N)N)ccc3o2)c1 | 21.2 | 0.024 | 883 | 0.019 | 1120 | 5.8 | 4 |
| C[C@@H]1CC[C@H]2[C@@H](C)C(=O)O[C@@H]3O[C@@]4(C)CC[C@@H]1[C@]32OO4 [ARTEMISININ] | – | – | – | – | 75000 | – | – |
| COc1ccc(C(=N)NC(C)C)cc1-c1cc2cc(C(=N)NC(C)C)ccc2o1 | > 179 | 0.155 | > 1160 | 0.25 | > 716 | 25 | > 7 |
| c1ccc2[nH]c(-c3ccc(-c4cc5cc(C6=NCCN6)ccc5o4)cc3)nc2c1 | 59.3 | 0.228 | 260 | 0.061 | 972 | > 100 | < 0.6 |
| c1cc(-c2cc3ccc(C4=NCCN4)cc3o2)ccc1C1=NCCN1 | 4.5 | 0.319 | 14 | 0.109 | 41 | > 50 | < 0.1 |
| CC(C)NC(=N)c1ccc(O)c(-c2cc3cc(C(=N)NC(C)C)ccc3o2)c1 | > 180 | 1 | > 179 | 0.516 | > 349 | 40 | > 5 |
| CC(C)NC(=N)c1ccc(O)c(-c2cc3ccc(C(=N)NC(C)C)cc3o2)c1 | > 187 | 5.1 | > 37 | 0.636 | > 294 | > 100 | – |
| CC(C)NC(=N)c1cccc(-c2cc3ccc(C(=N)NC(C)C)cc3o2)c1 | > 200 | 0.534 | > 375 | 0.059 | > 3390 | 24 | > 8 |
| c1c[nH]c(-c2ccc(-c3cc4cc(-c5ncc[nH]5)ccc4o3)cc2)n1 | 3.3 | 0.606 | 5 | 0.033 | 100 | > 100 | < 0.03 |
| COc1cc(C2=NCCN2)ccc1-c1cc2cc(C3=NCCN3)ccc2o1 | 7.4 | 0.247 | 30 | 0.031 | 239 | 60 | 0.1 |
| c1cc(C2=NCCN2)cc(-c2cc3cc(C4=NCCN4)ccc3o2)c1 | 33.9 | 0.078 | 435 | 0.076 | 446 | 24 | 1.5 |
| COc1ccc(C(=N)NC(C)C)cc1-c1cc2ccc(C(=N)NC(C)C)cc2o1 | > 175 | 0.929 | > 188 | 0.293 | > 597 | 54 | > 3 |
